Data as given in ChEMBL document CHEMBL2346519, “Substituted indolin-2-ones as p90 ribosomal S6 protein kinase 2 (RSK2) inhibitors: Molecular docking simulation and structure-activity relationship analysis” (Bioorg Med Chem, 2013).

Key:
[1] = target: T1, Ribosomal protein S6 kinase alpha-3 (Homo sapiens, UniProt P51812); experiment: Inhibition of RSK2 (unknown origin) using AKRRRLSSLRA as substrate at 10 uM after 60 mins by fluorescence assay relative to control
[2] = target: T1, Ribosomal protein S6 kinase alpha-3; experiment: Inhibition of RSK2 (unknown origin) using AKRRRLSSLRA as substrate after 60 mins by fluorescence assay
MCF7 [3] = experiment: Cytotoxicity against human MCF7 cells assessed as growth inhibition after 48 hrs by MTT assay; assay type: functional, cell-based; details: MCF7, 48 h
In short: (§1)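 MCF-7 cells grown in DMEM plus 10% FBS and PC 3 cells in F-12K, both seeded at 5 × 10^3 per well. Cells were exposed to compounds at various concentrations for 48 h. MTT was then added for 4 h at 37 °C in 5% CO2, formazan was dissolved in DMSO, and absorbance was read at 570 nm. IC50 was taken from inhibition curves of three independent experiments and measured only where inhibition at 100 µM exceeded 50%.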

PC-3 [4] = experiment: Cytotoxicity against human PC3 cells assessed as growth inhibition at 100 uM after 48 hrs by MTT assay relative to control; assay type: functional; details: PC-3, 48 h, read-out: GI
In short: (§2)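 Single-concentration screen at 100 µM by 48 h MTT. MCF-7 cells were grown in DMEM plus 10% FBS and PC 3 cells in F-12K, 5 × 10^3 cells per well. After 4 h with MTT at 37 °C, formazan was dissolved in DMSO and absorbance read at 570 nm. Percent inhibition is reported.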

MCF7 [5] = experiment: Cytotoxicity against human MCF7 cells assessed as growth inhibition at 100 uM after 48 hrs by MTT assay relative to control; assay type: functional; details: MCF7, 48 h, read-out: GI; in short: as §2
PC-3 [6] = experiment: Cytotoxicity against human PC3 cells assessed as growth inhibition after 48 hrs by MTT assay; assay type: functional, cell-based; details: PC-3, 48 h; in short: as §1
[7] = target: T1, Ribosomal protein S6 kinase alpha-3; experiment: Inhibition of RSK2 (unknown origin)

T1 sequence (P51812 whole entry): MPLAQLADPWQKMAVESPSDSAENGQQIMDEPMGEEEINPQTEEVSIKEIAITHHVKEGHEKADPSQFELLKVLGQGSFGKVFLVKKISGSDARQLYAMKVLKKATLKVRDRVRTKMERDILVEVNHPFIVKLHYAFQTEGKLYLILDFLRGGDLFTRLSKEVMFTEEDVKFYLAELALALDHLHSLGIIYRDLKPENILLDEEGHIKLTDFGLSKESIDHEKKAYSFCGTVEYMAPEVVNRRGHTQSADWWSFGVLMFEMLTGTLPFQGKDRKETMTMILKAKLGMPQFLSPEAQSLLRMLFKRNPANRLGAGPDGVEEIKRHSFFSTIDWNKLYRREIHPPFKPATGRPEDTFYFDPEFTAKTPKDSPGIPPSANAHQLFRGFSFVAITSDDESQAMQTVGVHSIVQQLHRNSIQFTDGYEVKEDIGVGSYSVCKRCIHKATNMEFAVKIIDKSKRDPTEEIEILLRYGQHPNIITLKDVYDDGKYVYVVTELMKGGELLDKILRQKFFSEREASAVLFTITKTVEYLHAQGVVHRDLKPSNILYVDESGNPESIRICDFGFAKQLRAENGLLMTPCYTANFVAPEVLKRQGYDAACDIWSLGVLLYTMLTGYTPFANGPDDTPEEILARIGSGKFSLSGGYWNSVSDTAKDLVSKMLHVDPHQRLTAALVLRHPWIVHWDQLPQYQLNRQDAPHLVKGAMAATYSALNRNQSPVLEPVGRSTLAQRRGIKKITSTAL

Row | SMILES | inhibition [1] | other results
1 | Nc1ccc2c(c1)/C(=C\c1ccco1)C(=O)N2 | 100% | IC50 [2]: 2.49 µM; IC50 (MCF7 [3]): 15.5 µM; inhibition of growth at 100 µM (PC-3 [4]): < 10%
2 | O=C1Nc2ccccc2/C1=C/c1ccc(-c2cccc(Br)c2)o1 | 21.9% | 
3 | Cc1cccc2c1NC(=O)/C2=C1\SC(=S)NC1=O | 92.4% | IC50 [2]: 1.68 µM; inhibition of growth at 100 µM (MCF7 [5]): 41.5%; inhibition of growth at 100 µM (PC-3 [4]): < 10%
4 | O=C1Nc2ccc(Br)cc2/C1=C/c1c[nH]nc1-c1ccc(F)cc1 | < 10% | 
5 | COc1ccc2c(c1)/C(=C\c1ccco1)C(=O)N2 | 25.6% | 
6 | O=C1Nc2ccc(Br)cc2/C1=C/c1c[nH]nc1-c1ccccc1 | 33.6% | 
7 | O=C1Nc2ccccc2/C1=C/c1ccc(-c2c(Cl)cc(C(F)(F)F)cc2Cl)o1 | < 10% | 
8 | O=C1Nc2ccc(F)cc2/C1=C/c1ccc(-c2cccc(Br)c2)o1 | 26.3% | 
9 | O=C1Nc2ccc([N+](=O)[O-])cc2/C1=C\c1ccco1 | 29.8% | 
10 | Cn1cc(C2=C(c3cn(CCCSC(=N)N)c4ccccc34)C(=O)NC2=O)c2ccccc21 [BISINDOLYLMALEIMIDE IX] |  | IC50 (PC-3 [6]): 1.74 µM
11 | O=C1Nc2ccc(Br)cc2/C1=C/c1ccc(-c2cccc(Br)c2)o1 | < 10% | 
12 | O=C1Nc2ccccc2/C1=C/c1ccc(-c2ccccc2Cl)o1 | 16.8% | 
13 | O=C1Nc2ccccc2/C1=C/c1c[nH]nc1-c1ccccc1 | 79.5% | IC50 [2]: 2.72 µM; IC50 (MCF7 [3]): 8.55 µM; IC50 (PC-3 [6]): 6.19 µM
14 | O=C1Nc2ccc(F)cc2/C1=C/c1c[nH]nc1-c1ccccc1 | 78.4% | IC50 [2]: 8.59 µM; inhibition of growth at 100 µM (MCF7 [5]): < 10%; inhibition of growth at 100 µM (PC-3 [4]): < 10%
15 | CCc1cccc2c1NC(=O)/C2=C1\SC(=S)NC1=O | 50.1% | IC50 [2]: 17 µM; inhibition of growth at 100 µM (MCF7 [5]): 16%; inhibition of growth at 100 µM (PC-3 [4]): 40.9%
16 | Cc1c(Cl)ccc2c1NC(=O)/C2=C1\SC(=S)NC1=O | 39.6% | 
17 | O=C1Nc2ccc(Br)cc2/C1=C\c1ccco1 | 87.3% | IC50 [2]: 1.51 µM; IC50 (MCF7 [3]): 9.84 µM; IC50 (PC-3 [6]): 16.9 µM
18 | O=C1Nc2ccccc2/C1=C/c1c[nH]nc1-c1ccc(F)cc1 | 38.6% | 
19 | N=C1NC(=O)/C(=C2/C(=O)Nc3cc(Cl)ccc32)S1 | 18.4% | 
20 | O=C1Nc2ccccc2/C1=C/c1ccc(CN2C(=O)c3ccccc3C2=O)o1 | 16.5% | 
21 | O=C1Nc2ccccc2/C1=C/c1ccco1 | 69.6% | IC50 [2]: 3.47 µM; IC50 (MCF7 [3]): 30.1 µM; IC50 [7]: 7.76 µM; inhibition of growth at 100 µM (PC-3 [4]): < 10%
22 | COc1ccc(-n2c(/C=C3\C(=O)Nc4ccccc43)nc3ccc(I)cc3c2=O)cc1 | 13.4% | 

Now from value to molecule, other results behind:

Row | inhibition [1] | SMILES | other results
23 | 17.1% | O=C1Nc2ccc(F)cc2/C1=C/c1ccc(-c2ccccc2Cl)o1 | 
24 | 44.5% | O=C1Nc2ccc(Cl)cc2/C1=C/c1c[nH]nc1-c1ccc(F)cc1 | 
25 | < 10% | CCn1c(/C=C2\C(=O)Nc3ccccc32)nc2ccccc2c1=O | 
26 | 33.2% | O=C1Nc2ccc(Cl)cc2/C1=C/c1c[nH]nc1-c1ccccc1 | 
27 | < 10% | O=C1Nc2ccccc2/C1=N/N=C1\CCCc2c1[nH]c1ccc(Cl)cc21 | 
28 | 30.1% | Cc1ccc(N/N=C2/C(=O)Nc3ccc(F)cc32)cc1 | 
29 | < 10% | O=C1Nc2ccc(Cl)cc2/C1=C/c1ccc(-c2cccc(Br)c2)o1 | 
30 | 11.5% | O=C1Nc2ccc(Br)cc2/C1=N/NC(=O)c1ccco1 | 
31 | < 10% | O=C1Nc2ccc(Cl)cc2/C1=C/c1c[nH]nc1-c1ccc(Cl)cc1 | 
32 | 22.3% | O=C1Nc2ccc(Br)cc2/C1=C/c1ccc(-c2ccccc2Cl)o1 | 
33 | < 10% | O=C1Nc2ccc(F)cc2/C1=C/c1c[nH]nc1-c1ccc(F)cc1 | 
34 | < 10% | O=C1Nc2ccc(Cl)cc2/C1=C1/S/C(=N\c2ccccc2)N(c2ccccc2)C1=O | 
35 | < 10% | NC(=O)c1ccc(/N=C2/C(=O)Nc3ccccc32)cc1 | 
36 | < 10% | CCc1ccc2c(c1)/C(=N\NC(=O)CSc1ccc(Cl)cc1)C(=O)N2 | 
37 | 84.8% | O=C1Nc2ccc(Cl)cc2/C1=C\c1ccco1 | IC50 [2]: 2.02 µM; IC50 (MCF7 [3]): 14.7 µM; IC50 (PC-3 [6]): 23.9 µM
38 | 41.1% | CC(=O)NN1C(=O)/C(=C2/C(=O)Nc3ccc(C)cc32)SC1=S | 
39 | < 10% | O=C1Nc2ccc(Br)cc2/C1=N/NC(=O)c1ccc2c(c1)OCO2 | 
40 | 32.1% | O=C1Nc2ccc(Cl)cc2/C1=C/c1ccc(-c2ccccc2Cl)o1 | 
